The text below walks through data of ChEMBL document CHEMBL1124366, “Synthesis and biological properties of N63-carboxamides of teicoplanin antibiotics. Structure-activity relationships” (J Med Chem, 1989).

Common to all, as to assay type: functional
Test [1] concerns Pseudomonas aeruginosa. The experiment in a line: In vitro minimum inhibitory concentration against Pseudomonas aeruginosa ATCC 10145.
Test [2] concerns Streptococcus pyogenes. The experiment in a line: In vitro minimum inhibitory concentration against Streptococcus pyogenes C 203.
Test [3] has as its system Escherichia coli. Put plainly: In vitro minimum inhibitory concentration against Escherichia coli SKF 12140.
Test [4] concerns Streptococcus pneumoniae. Put plainly: In vitro minimum inhibitory concentration against Streptococcus pneumoniae UC41.
Test [5] relates to Streptococcus pyogenes. The experiment in a line: Subcutaneously administration into mice infected with Streptococcus pyogenes C 203. Particulars: sc. The gist of the method: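 Mice (five per treatment group, five groups) infected intraperitoneally with about 10⁵ cells of Strep. pyogenes C 203, about 100× the LD50. ED50 (mg/kg) was calculated from the percentage of mice surviving at each dose on day 7.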

The test system of test [6] is Staphylococcus haemolyticus. Put plainly: In vitro minimum inhibitory concentration against Staphylococcus hemolyticus 602 cell line. Particulars: strain 602.
Test [7] deals with Enterococcus faecalis. Put plainly: In vitro minimum inhibitory concentration against Streptococcus faecalis ATCC 7080.
For test [8], the system named is Staphylococcus epidermidis. The experiment in a line: In vitro minimum inhibitory concentration against Staphylococcus epidermis ATCC 12228.
Test [9] has as its system Staphylococcus aureus. The experiment in a line: In vitro minimum inhibitory concentration against Staphylococcus aureus Tour.
Test [10] concerns Proteus vulgaris. The experiment in a line: In vitro minimum inhibitory concentration against Proteus vulgaris X 19 ATCC 881.

Converted amounts (≈) assume the structure as drawn. Bounds are passed on as bounds.

Consider `CNCCN(C)C(=O)[C@H]1NC(=O)[C@H]2NC(=O)[C@H](NC(=O)[C@@H]3NC(=O)[C@H]4NC(=O)[C@@H](Cc5ccc(c(Cl)c5)Oc5cc3cc(c5O)Oc3ccc(cc3Cl)[C@H]2O)NC(=O)[C@H](N)c2ccc(O)c(c2)Oc2cc(O)cc4c2)c2ccc(O)c(c2)-c2c(O)cc(O)cc21`, for which the MIC in [1] is 64 µg/mL (≈ 50.4 µM); in test [2], 0.12 µg/mL (≈ 0.0946 µM); in test [3], 16 µg/mL (≈ 12.6 µM); in test [4], 0.12 µg/mL (≈ 0.0946 µM); in [6], 0.12 µg/mL (≈ 0.0946 µM); in [7], 0.12 µg/mL (≈ 0.0946 µM). The values for the MIC in [8], in test [9] and in test [10] were 0.06 µg/mL (≈ 0.0473 µM), 0.12 µg/mL (≈ 0.0946 µM) and more than 128 µg/mL, respectively. Moreover, the 50% effect level in [5] (ED50) was put at a dose of 1.25 mg/kg.
`N[C@H]1C(=O)N[C@@H]2Cc3ccc(c(Cl)c3)Oc3cc4cc(c3O)Oc3ccc(cc3Cl)[C@@H](O)[C@@H]3NC(=O)[C@H](NC(=O)[C@@H]4NC(=O)[C@@H](NC2=O)c2cc(O)cc(c2)Oc2cc1ccc2O)c1ccc(O)c(c1)-c1c(O)cc(O)cc1[C@@H](C(=O)NCCCN1CCOCC1)NC3=O`: the MIC is 32 µg/mL (≈ 24.1 µM) in test [1]; 0.06 µg/mL (≈ 0.0453 µM) in [2]; 8 µg/mL (≈ 6.04 µM) in test [3]; 0.12 µg/mL (≈ 0.0906 µM) in [4]; 0.12 µg/mL (≈ 0.0906 µM) in [6]; 0.12 µg/mL (≈ 0.0906 µM) in test [7]. The MIC came to 0.06 µg/mL (≈ 0.0453 µM) in test [8], 0.06 µg/mL (≈ 0.0453 µM) in test [9] and 64 µg/mL (≈ 48.3 µM) in test [10]. Besides, in test [5], the ED50 (in general, the dose at which the effect has come halfway, by size or by number of responders) was found to be 1.4 mg/kg.
As to `CN(C)CCN(C)C(=O)[C@H]1NC(=O)[C@H]2NC(=O)[C@H](NC(=O)[C@@H]3NC(=O)[C@H]4NC(=O)[C@@H](Cc5ccc(c(Cl)c5)Oc5cc3cc(c5O)Oc3ccc(cc3Cl)[C@H]2O)NC(=O)[C@H](N)c2ccc(O)c(c2)Oc2cc(O)cc4c2)c2ccc(O)c(c2)-c2c(O)cc(O)cc21`, the MIC in [1] turned out to be 64 µg/mL (≈ 49.9 µM); in [2], 0.06 µg/mL (≈ 0.0468 µM); in [3], 8 µg/mL (≈ 6.23 µM); in test [4], 0.06 µg/mL (≈ 0.0468 µM); in [6] it was 0.06 µg/mL (≈ 0.0468 µM); in [7] it was 0.12 µg/mL (≈ 0.0935 µM). The MIC was determined as 0.06 µg/mL (≈ 0.0468 µM) in test [8], 0.06 µg/mL (≈ 0.0468 µM) in [9] and 64 µg/mL (≈ 49.9 µM) in test [10]. Also, the 50% effect level in [5] (ED50) was put at a dose of 1.25 mg/kg.
With `CNCCCN(C)C(=O)[C@H]1NC(=O)[C@H]2NC(=O)[C@H](NC(=O)[C@@H]3NC(=O)[C@H]4NC(=O)[C@@H](Cc5ccc(c(Cl)c5)Oc5cc3cc(c5O)Oc3ccc(cc3Cl)[C@H]2O)NC(=O)[C@H](N)c2ccc(O)c(c2)Oc2cc(O)cc4c2)c2ccc(O)c(c2)-c2c(O)cc(O)cc21`, the MIC in [1] was 16 µg/mL (≈ 12.5 µM); in [2] it was 0.06 µg/mL (≈ 0.0468 µM); in test [3], 2 µg/mL (≈ 1.56 µM); in test [4], 0.12 µg/mL (≈ 0.0935 µM); in test [6], 0.06 µg/mL (≈ 0.0468 µM); in [7], 0.12 µg/mL (≈ 0.0935 µM). Moreover, the MIC was 0.06 µg/mL (≈ 0.0468 µM) in [8], 0.06 µg/mL (≈ 0.0468 µM) in [9] and 32 µg/mL (≈ 24.9 µM) in test [10]. Moreover, it took a dose of 0.95 mg/kg to reach the 50% effect level in [5] (ED50).
With `CCNCCNC(=O)[C@H]1NC(=O)[C@H]2NC(=O)[C@H](NC(=O)[C@@H]3NC(=O)[C@H]4NC(=O)[C@@H](Cc5ccc(c(Cl)c5)Oc5cc3cc(c5O)Oc3ccc(cc3Cl)[C@H]2O)NC(=O)[C@H](N)c2ccc(O)c(c2)Oc2cc(O)cc4c2)c2ccc(O)c(c2)-c2c(O)cc(O)cc21`, the MIC in test [1] was 32 µg/mL (≈ 25.2 µM); in test [2] it was 0.06 µg/mL (≈ 0.0473 µM); in test [3], 8 µg/mL (≈ 6.3 µM); in test [4], 0.12 µg/mL (≈ 0.0946 µM); in test [6], 0.12 µg/mL (≈ 0.0946 µM); in [7], 0.12 µg/mL (≈ 0.0946 µM). Moreover, the figures for the MIC in test [8], in test [9] and in test [10] were 0.06 µg/mL (≈ 0.0473 µM), 0.06 µg/mL (≈ 0.0473 µM) and 64 µg/mL (≈ 50.4 µM), respectively. The ED50 in [5] was found to be 1.25 mg/kg.
Take `NCCCCCCNC(=O)[C@H]1NC(=O)[C@H]2NC(=O)[C@H](NC(=O)[C@@H]3NC(=O)[C@H]4NC(=O)[C@@H](Cc5ccc(c(Cl)c5)Oc5cc3cc(c5O)Oc3ccc(cc3Cl)[C@H]2O)NC(=O)[C@H](N)c2ccc(O)c(c2)Oc2cc(O)cc4c2)c2ccc(O)c(c2)-c2c(O)cc(O)cc21`: the MIC in test [1] was determined as 64 µg/mL (≈ 49.3 µM); in test [2], 0.06 µg/mL (≈ 0.0463 µM); in test [3], 4 µg/mL (≈ 3.08 µM); in test [4], 0.06 µg/mL (≈ 0.0463 µM); in test [6], 0.12 µg/mL (≈ 0.0925 µM); in [7], 0.12 µg/mL (≈ 0.0925 µM). The MIC came to 0.06 µg/mL (≈ 0.0463 µM) in test [8], 0.06 µg/mL (≈ 0.0463 µM) in [9] and 64 µg/mL (≈ 49.3 µM) in test [10]. The compound further registered an ED50 in [5] of 0.54 mg/kg.
Take `CN(C)CCNC(=O)[C@H]1NC(=O)[C@H]2NC(=O)[C@H](NC(=O)[C@@H]3NC(=O)[C@H]4NC(=O)[C@@H](Cc5ccc(c(Cl)c5)Oc5cc3cc(c5O)Oc3ccc(cc3Cl)[C@H]2O)NC(=O)[C@H](N)c2ccc(O)c(c2)Oc2cc(O)cc4c2)c2ccc(O)c(c2)-c2c(O)cc(O)cc21`: the MIC in [1] is 16 µg/mL (≈ 12.6 µM); in [2], 0.06 µg/mL (≈ 0.0473 µM); in [3], 4 µg/mL (≈ 3.15 µM); in [4], 0.12 µg/mL (≈ 0.0946 µM); in test [6], 0.06 µg/mL (≈ 0.0473 µM); in test [7], 0.12 µg/mL (≈ 0.0946 µM). For the same compound, the values for the MIC in test [8], in test [9] and in [10] were 0.06 µg/mL (≈ 0.0473 µM), 0.06 µg/mL (≈ 0.0473 µM) and 32 µg/mL (≈ 25.2 µM), respectively. In addition, the 50% effect level in [5] (ED50) was put at a dose of 1.25 mg/kg.
